The values below come from paper PMC7261596 (Journal of the American Chemical Society, 2019).

In experiment [1] the target is T1, ULK4 (Homo sapiens, UniProt Q96C45). In words: Mant-ADP FRET nucleotide binding / displacement assay. Conditions: competition with a fixed concentration of Mant-ADP.
In experiment [2] the target is T1, ULK4. In words: ADP-Biotin labelling assay detected by Western blot. The experiment is classed as binding. The following applies: single concentration 25 μM; ratio of Streptavidin signal to His signal. An outline of the steps:
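ULK4 incubated with the nucleotide analog ADP-Biotin, which biotin-labels the kinase only when bound. Biotinylated protein detected by Western blot. Test compounds, hits confirmed from a Mant-ADP displacement screen and dose response, tested at 25 μM, with competing nucleotides also at 25 μM. Mutant ULK4 forms also assayed for ADP-Biotin binding.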
A general note: A western blot detects proteins with antibodies after separation by electrophoresis.

T1 sequence (Q96C45 4-280 limits assumed): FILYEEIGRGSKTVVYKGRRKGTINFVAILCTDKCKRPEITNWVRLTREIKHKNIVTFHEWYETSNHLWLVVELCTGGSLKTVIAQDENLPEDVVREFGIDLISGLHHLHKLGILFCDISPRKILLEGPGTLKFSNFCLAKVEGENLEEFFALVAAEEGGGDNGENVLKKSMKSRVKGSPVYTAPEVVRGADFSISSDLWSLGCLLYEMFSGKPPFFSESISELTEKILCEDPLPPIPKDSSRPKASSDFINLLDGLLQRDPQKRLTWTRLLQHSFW

One may read the Ki as the equilibrium dissociation constant of an inhibitor or competing ligand from its target. Turning to `Nc1ncnc2c1ncn2[C@@H]1O[C@H](COP(=O)(O)OP(=O)(O)OP(=O)(O)O)[C@@H](O)[C@H]1O` [ATP], the Ki in experiment [1] (With Mg) came out at 4.67 µM; in experiment [1] (Without Mg), 0.306 µM. On to `CNC(=O)c1nn(C)c2c1C(C)(C)Cc1cnc(Nc3ccc(N4CCN(C)CC4)cc3)nc1-2` [PHA-848125], for which, in experiment [2], the “inhibition of ADP-Biotin binding to ULK4 (relative potency)” value is on record as “most potent ULK4 binders”.

Consider `Nc1ncnc2c1ncn2[C@@H]1O[C@H](COP(=O)(O)OP(=O)(O)O)[C@@H](O)[C@H]1O` [ADP], for which the Ki in experiment [1] (With Mg) worked out at 37 µM; in experiment [1] (Without Mg), 6.05 µM. On to `COc1cc(Nc2ncc(F)c(Nc3ccc4c(n3)N(COP(=O)(O)O)C(=O)C(C)(C)O4)n2)cc(OC)c1OC` [R788], for which, in experiment [2], the “inhibition of ADP-Biotin binding to ULK4 (relative potency)” value is recorded as “most potent ULK4 binders”.
